Laboratory results reported in ChEMBL document CHEMBL1125920, “Synthesis and biological activity of 5-alkyl-1,7,8-trisubstituted-6-fluoroquinoline-3-carboxylic acids” (1991).
In brackets after ≈: the same amount, converted by molar mass.

What was measured:
Enterobacter cloacae = assay: Antibacterial activity against gram negative organism, […] (MA2646); type: functional
Escherichia coli = assay: Antibacterial activity was determined against gram negative organism, E. coli(vogel); type: functional
Outline: (§1)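 MIC by standard microtitration against a panel of 10 representative Gram-negative and Gram-positive organisms; values reported in µg/mL.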

Klebsiella pneumoniae = assay: Antibacterial activity was determined against gram negative organism, K. pneumoniae (MGH-2); type: functional; outline: as §1
Mus musculus [1] = assay: In vivo subcutaneous protective dose was determined in female charles river CD-1 mice infected with Streptococcus pneumoniae; type: functional; conditions: sc, read-out: PD50
Outline: (§2)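 Acute lethal systemic infection model in mice; drug given by subcutaneous injection; potency read out as median protective dose (PD50), in mg/kg.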

Mus musculus [2] = assay: In vivo oral protective dose was determined in female charles river CD-1 mice infected with Escherichia coli (vogel); type: functional; conditions: for ED50: Mus musculus, po, read-out: PD50
Outline: (§3)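 Acute lethal systemic infection model in mice; drug given orally by gavage; potency read out as median protective dose (PD50), in mg/kg.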

Mus musculus [3] = assay: In vivo oral protective dose was determined in female charles river CD-1 mice infected with Streptococcus pneumoniae; type: functional; conditions: read-out: PD50; outline: as §3
Mus musculus [4] = assay: In vivo subcutaneous protective dose was determined in female charles river CD-1 mice infected with Escherichia coli (vogel); type: functional; conditions: sc, read-out: PD50; outline: as §2
Pseudomonas aeruginosa = assay: Antibacterial activity was determined against gram negative organism, Pseudomonas aeruginosa (UI-18); type: functional; outline: as §1
Bacteria = assay: Antibacterial activity was determined against gram negative organism, Providencia rettgeri. (M1771); type: functional; outline: as §1
Streptococcus pneumoniae = assay: Antibacterial activity was determined against gram positive organism, Streptococcus pneumoniae (SV-1); type: functional; outline: as §1
Enterococcus faecalis = assay: Antibacterial activity was determined against gram positive organism, Streptococcus faecalis (MGH-2); type: functional; outline: as §1
Streptococcus pyogenes = assay: Antibacterial activity was determined against gram positive organism, Streptococcus pyogenes (C203); type: functional; outline: as §1
Staphylococcus aureus [5] = assay: Antibacterial activity was determined against gram positive organism, Staphylococcus aureus (H228); type: functional; outline: as §1
Staphylococcus aureus [6] = assay: Antibacterial activity was determined against gram positive organism, Staphylococcus aureus (UC76); type: functional; outline: as §1
[7] = MIC ratio measured as the mean MICs of gram-negative bacteria; type: functional
Outline: (§4)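 Geometric mean of the MICs (µg/mL) over the Gram-negative or the Gram-positive strains of the 10-organism microtitration panel, calculated separately for each class.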

[8] = MIC ratio measured as the mean MICs of gram-positive bacteria; type: functional; outline: as §4
[9] = target: DNA gyrase (Escherichia coli) (UniProt P0AES6+P0AES4)

SMILES	MIC (Enterobacter cloacae)	MIC (Escherichia coli)	MIC (Klebsiella pneumoniae)	ED50 (Mus musculus [1])	ED50 (Mus musculus [2])	ED50 (Mus musculus [3])	ED50 (Mus musculus [4])	MIC (Pseudomonas aeruginosa)	MIC (Bacteria)	MIC (Streptococcus pneumoniae)	MIC (Enterococcus faecalis)	MIC (Streptococcus pyogenes)	MIC (Staphylococcus aureus [5])	MIC (Staphylococcus aureus [6])	Ratio [7]	Ratio [8]	DNA cleavage [9]	PD50 (Mus musculus [2])
CCNCC1CCN(c2c(F)c(C)c3c(=O)c(C(=O)O)cn(C4CC4)c3c2F)C1 (configuration not stated)	0.1 µg/mL (≈ 0.247 µM)	0.05 µg/mL (≈ 0.123 µM)	0.1 µg/mL (≈ 0.247 µM)	1.6 mg/kg	14 mg/kg	2.8 mg/kg	3 mg/kg	0.8 µg/mL (≈ 1.97 µM)	0.2 µg/mL (≈ 0.493 µM)	0.003 µg/mL (≈ 0.0074 µM)	0.025 µg/mL (≈ 0.0617 µM)	0.006 µg/mL (≈ 0.0148 µM)	0.013 µg/mL (≈ 0.0321 µM)	0.003 µg/mL (≈ 0.0074 µM)	0.15	0.0071	3 µg/mL	
CC1CN(c2cc3c(cc2F)c(=O)c(C(=O)O)cn3C2CC2)CCN1 (configuration not stated)			0.05 µg/mL (≈ 0.145 µM)	12 mg/kg	1 mg/kg	39 mg/kg	0.4 mg/kg	0.4 µg/mL (≈ 1.16 µM)	0.1 µg/mL (≈ 0.29 µM)	0.2 µg/mL (≈ 0.579 µM)	0.4 µg/mL (≈ 1.16 µM)	0.2 µg/mL (≈ 0.579 µM)	0.4 µg/mL (≈ 1.16 µM)	0.1 µg/mL (≈ 0.29 µM)	0.066	0.23		
NC1CCN(c2cc3c(cc2F)c(=O)c(C(=O)O)cn3C2CC2)C1 (configuration not stated)		0.025 µg/mL (≈ 0.0754 µM)			3.4 mg/kg		0.5 mg/kg	0.2 µg/mL (≈ 0.604 µM)	0.1 µg/mL (≈ 0.302 µM)	0.1 µg/mL (≈ 0.302 µM)					0.057	0.075	0.1 µg/mL	3.4 mg/kg
Cc1c(F)c(N2CCNC(C)C2)cc2c1c(=O)c(C(=O)O)cn2C1CC1 (configuration not stated) [GREPAFLOXACIN]	0.025 µg/mL (≈ 0.0696 µM)	0.013 µg/mL (≈ 0.0362 µM)	0.05 µg/mL (≈ 0.139 µM)	8 mg/kg	1.5 mg/kg	24 mg/kg	0.5 mg/kg	0.8 µg/mL (≈ 2.23 µM)	0.2 µg/mL (≈ 0.556 µM)	0.025 µg/mL (≈ 0.0696 µM)	0.1 µg/mL (≈ 0.278 µM)	0.05 µg/mL (≈ 0.139 µM)	0.1 µg/mL (≈ 0.278 µM)	0.025 µg/mL (≈ 0.0696 µM)	0.6	2.07	3.75 µg/mL	
Cc1c(F)c(N2CCC(N)C2)cc2c1c(=O)c(C(=O)O)cn2C1CC1 (configuration not stated)	0.05 µg/mL (≈ 0.145 µM)	0.025 µg/mL (≈ 0.0724 µM)	0.1 µg/mL (≈ 0.29 µM)		9.5 mg/kg		0.7 mg/kg	0.4 µg/mL (≈ 1.16 µM)	0.1 µg/mL (≈ 0.29 µM)	0.013 µg/mL (≈ 0.0376 µM)	0.4 µg/mL (≈ 1.16 µM)	0.025 µg/mL (≈ 0.0724 µM)	0.1 µg/mL (≈ 0.29 µM)	0.025 µg/mL (≈ 0.0724 µM)	0.087	0.05	0.38 µg/mL	
Cc1c(F)c(N2CCNCC2)cc2c1c(=O)c(C(=O)O)cn2C1CC1	0.013 µg/mL (≈ 0.0376 µM)	0.013 µg/mL (≈ 0.0376 µM)	0.05 µg/mL (≈ 0.145 µM)	21 mg/kg	1.5 mg/kg	100 mg/kg	0.4 mg/kg	0.2 µg/mL (≈ 0.579 µM)	0.1 µg/mL (≈ 0.29 µM)	0.05 µg/mL (≈ 0.145 µM)	0.05 µg/mL (≈ 0.145 µM)	0.1 µg/mL (≈ 0.29 µM)	0.1 µg/mL (≈ 0.29 µM)	0.025 µg/mL (≈ 0.0724 µM)	0.044	0.057	0.3 µg/mL	
Cc1c(F)c(N2CCNCC2)c(F)c2c1c(=O)c(C(=O)O)cn2C1CC1	0.025 µg/mL (≈ 0.0688 µM)	0.025 µg/mL (≈ 0.0688 µM)	0.025 µg/mL (≈ 0.0688 µM)	13.5 mg/kg	0.4 mg/kg	14 mg/kg	0.2 mg/kg	0.2 µg/mL (≈ 0.55 µM)	0.05 µg/mL (≈ 0.138 µM)	0.025 µg/mL (≈ 0.0688 µM)	0.05 µg/mL (≈ 0.138 µM)	0.05 µg/mL (≈ 0.138 µM)	0.025 µg/mL (≈ 0.0688 µM)	0.025 µg/mL (≈ 0.0688 µM)	0.043	0.033	2.75 µg/mL	
NC1CCN(c2c(F)cc3c(=O)c(C(=O)O)cn(C4CC4)c3c2F)C1 (configuration not stated)		0.013 µg/mL (≈ 0.0372 µM)		6 mg/kg	1 mg/kg	15 mg/kg	0.4 mg/kg		0.05 µg/mL (≈ 0.143 µM)	0.05 µg/mL (≈ 0.143 µM)				0.013 µg/mL (≈ 0.0372 µM)	0.029	0.044	0.25 µg/mL	
O=C(O)c1cn(C2CC2)c2cc(N3CCNCC3)c(F)cc2c1=O [CIPROFLOXACIN]				19 mg/kg	1 mg/kg	100 mg/kg	0.25 mg/kg	0.4 µg/mL (≈ 1.21 µM)	0.05 µg/mL (≈ 0.151 µM)		0.8 µg/mL (≈ 2.41 µM)	0.8 µg/mL (≈ 2.41 µM)		0.2 µg/mL (≈ 0.604 µM)				
